Reference: ChEMBL document CHEMBL1132994, “Synthesis and anticonvulsant and neurotoxic properties of substituted N-phenyl derivatives of the phthalimide pharmacophore” (J Med Chem, 2000)
The source made the active and inactive calls. The calls are words filed in the database; no cut-off is given here.

Legend:
Mus musculus [1] = experiment: Neurotoxicity determined by rotarod test after intraperitoneal administration at a concentration of 300 mg/kg after 4 hours; Inactive; type: functional, organism-based; set-up: dose 300 mg/kg
Mus musculus [2] = experiment: Anticonvulsant activity in mice through seizures induced by sc pentylenetetrazole (intraperitoneal administration at a concentration of 300 mg/kg after 4 hours; Inactive; type: functional, organism-based; set-up: dose 300 mg/kg
Mus musculus [3] = experiment: Neurotoxicity by rotarod test after intraperitoneal administration at a concentration of 300 mg/kg after 30 minutes; Inactive; type: functional, organism-based; set-up: dose 300 mg/kg
Mus musculus [4] = experiment: Anticonvulsant activity in mice through seizures induced by sc pentylenetetrazole (intraperitoneal administration at a concentration of 300 mg/kg after 30 min; Inactive; type: functional, organism-based; set-up: dose 300 mg/kg
Mus musculus [5] = experiment: Anticonvulsant activity in mice through seizures induced by maximal electroshock (MES) tests after ip administration at a concentration of 300 mg/kg after 4 hours; Inactive; type: functional, organism-based; set-up: dose 300 mg/kg
Mus musculus [6] = experiment: Anticonvulsant activity in mice through seizures induced by maximal electroshock (MES) tests after ip administration at a concentration of 100 mg/kg after 30 min; Inactive; type: functional, organism-based; set-up: dose 100 mg/kg
Mus musculus [7] = experiment: Neurotoxicity by rotarod test after intraperitoneal administration at a concentration of 300 mg/kg after 4 hours; Active; type: functional, organism-based; set-up: dose 300 mg/kg
Mus musculus [8] = experiment: Anticonvulsant activity in mice through seizures induced by subcutaneous pentylenetetrazole (scPTZ) tests after ip administration at a concentration of 300 mg/kg after 30 min; Inactive; type: functional, organism-based; set-up: dose 300 mg/kg
Mus musculus [9] = experiment: Anticonvulsant activity in mice through seizures induced by maximal electroshock (MES) tests after ip administration at a concentration of 100 mg/kg after 30 min; Active; type: functional, organism-based; set-up: dose 100 mg/kg
Mus musculus [10] = experiment: Neurotoxicity by rotarod test after intraperitoneal administration at a concentration of 300 mg/kg after 30 minutes; Active; type: functional, organism-based; set-up: dose 300 mg/kg
Mus musculus [11] = experiment: Anticonvulsant activity in mice through seizures induced by maximal electroshock (MES) tests after ip administration at a concentration of 300 mg/kg after 4 hours; Active; type: functional, organism-based; set-up: dose 300 mg/kg
Mus musculus [12] = experiment: Neurotoxicity by rotarod test after intraperitoneal administration at a concentration of 300 mg/kg after 30 minutes; active; type: functional, organism-based; set-up: dose 300 mg/kg
Rattus norvegicus [13] = experiment: (§1) Toxicity screening in rats dosed orally with the compound; No toxicity; type: organism-based; details: in vivo, po
Rattus norvegicus [14] = experiment: Anticonvulsant activity was measured in rats through seizures induced by maximal electroshock (MES) tests by oral administration of drug after 30 minutes.; type: functional
How it was run: (§2)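 Rats given a single oral dose of 30 or 50 mg/kg, depending on compound; MES protection scored at 15, 30, 60, 120 and 240 min. Activity graded by fraction of animals protected (0-25%, 25-50%, 50-75%, 75-100%); neurotoxicity monitored at the same time points.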

Rattus norvegicus [15] = experiment: Anticonvulsant activity was measured in rats through seizures induced by maximal electroshock (MES) tests by oral administration of drug after 2 hours.; type: functional; how it was run: as §2
Mus musculus [16] = experiment: Anticonvulsant activity in mice through seizures induced by maximal electroshock (MES) tests after ip administration at a concentration of 100 mg/kg after 30 min; active; type: functional, organism-based; set-up: dose 100 mg/kg
Rattus norvegicus [17] = experiment: Anticonvulsant activity was measured in rats through seizures induced by maximal electroshock (MES) tests by oral administration of drug after 15 minutes.; type: functional; how it was run: as §2
Mus musculus [18] = experiment: Anticonvulsant activity in mice through seizures induced by subcutaneous pentylenetetrazole (scPTZ) tests after ip administration at a concentration of 300 mg/kg after 30 min; active; type: functional, organism-based; set-up: dose 300 mg/kg
Rattus norvegicus [19] = experiment: Anticonvulsant activity was measured in rats through seizures induced by maximal electroshock (MES) tests by oral administration of drug after 1 hour.; type: functional; how it was run: as §2
Rattus norvegicus [20] = experiment: Anticonvulsant activity in rats through seizures induced by maximal electroshock (MES) tests by oral administration of drug at a concentration of 30 mg/kg after 15 minutes; No activity; type: functional, organism-based; set-up: dose 30 mg/kg; how it was run: as §2
Rattus norvegicus [21] = experiment: Anticonvulsant activity in rats through seizures induced by maximal electroshock (MES) tests after oral administration at a concentration of 30 mg/kg after 1 hour.; type: functional; how it was run: as §2
Mus musculus [22] = experiment: Anticonvulsant activity in mice through seizures induced by subcutaneous pentylenetetrazole (scPTZ) tests after ip administration at a concentration of 300 mg/kg after 4 hours; Inactive; type: functional, organism-based; set-up: dose 300 mg/kg
Mus musculus [23] = experiment: Anticonvulsant activity in mice through seizures induced by subcutaneous pentylenetetrazole (scPTZ) test after ip administration at a concentration of 300 mg/kg after 30 min; Inactive; type: functional, organism-based; set-up: dose 300 mg/kg
Mus musculus [24] = experiment: Neurotoxicity by rotarod test after ip administration at a concentration of 300 mg/kg after 30 minutes; Active; type: functional, organism-based; set-up: dose 300 mg/kg
Rattus norvegicus [25] = experiment: as §1; type: functional, organism-based
How it was run: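 Rats given a single oral dose of 30 or 50 mg/kg, depending on compound. Minimal neurotoxicity was scored at 15, 30, 60, 120 and 240 min after dosing, alongside the MES test. Scores are graded by the percentage of animals affected.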

Rattus norvegicus [26] = experiment: Anticonvulsant activity in rats through seizures induced by maximal electroshock (MES) tests by oral administration of drug at a concentration of 30 mg/kg after 30 minutes; type: functional; how it was run: as §2
Rattus norvegicus [27] = experiment: Anticonvulsant activity was measured in rats through seizures induced by maximal electroshock (MES) tests by oral administration of drug after 4 hours.; type: functional; how it was run: as §2
Rattus norvegicus [28] = experiment: Anticonvulsant activity was measured in rats through seizures induced by maximal electroshock (MES) tests by oral administration of drug at a concentration of 30 mg/kg after 2 hours.; type: functional; how it was run: as §2
Mus musculus [29] = experiment: Anticonvulsant activity in mice through seizures induced by subcutaneous pentylenetetrazole (scPTZ) tests after ip administration at a concentration of 300 mg/kg after 30 min; Active; type: functional, organism-based; set-up: dose 300 mg/kg
Mus musculus [30] = experiment: Anticonvulsant activity in mice through seizures induced by subcutaneous pentylenetetrazole (scPTZ) tests after ip administration at a concentration of 300 mg/kg after 4 hours; Active; type: functional, organism-based; set-up: dose 300 mg/kg
Mus musculus [31] = experiment: Anticonvulsant activity in mice through seizures induced by maximal electroshock (MES) tests after ipb administration at a concentration of 300 mg/kg after 4 hours.; Inactive; type: functional, organism-based; set-up: dose 300 mg/kg
Mus musculus [32] = experiment: Anticonvulsant activity in mice through seizures induced by scpentylenetetrazol (intraperitoneal administration at a concentration of 300 mg/kg after 4 hours; Inactive; type: functional, organism-based; set-up: dose 300 mg/kg
Mus musculus [33] = experiment: Neurotoxicity by rotarod test after intraperitoneal administration at a concentration of 300 mg/kg after 4 hours.; Inactive; type: functional, organism-based; set-up: dose 300 mg/kg
Mus musculus [34] = experiment: Neurotoxicity by rotarod test after intraperitoneal administration at a concentration of 300 mg/kg after 30 minutes.; active; type: functional, organism-based; set-up: dose 300 mg/kg
Mus musculus [35] = experiment: Anticonvulsant activity in mice through seizures induced by maximal electroshock (MES) tests after intraperitoneal administration at a concentration of 300 mg/kg after 4 hours; Inactive; type: functional, organism-based; set-up: dose 300 mg/kg

Structure (SMILES) | Activity (Mus musculus [1]) | Activity (Mus musculus [2]) | Activity (Mus musculus [3]) | Activity (Mus musculus [4]) | Activity (Mus musculus [5]) | Activity (Mus musculus [6]) | Activity (Mus musculus [8]) | Activity (Mus musculus [9]) | further results
O=C1c2ccccc2C(=O)N1c1ccc([N+](=O)[O-])cc1 | inactive | inactive | inactive | inactive | inactive | inactive | – | – | –
Cc1cc(N)ccc1N1C(=O)c2ccccc2C1=O | – | inactive | – | – | – | – | inactive | Active | Activity (Mus musculus [7]): Active; Activity (Mus musculus [10]): Active; Activity (Mus musculus [11]): Active
Cc1cccnc1N1C(=O)c2ccccc2C1=O | inactive | inactive | – | – | inactive | – | – | – | Activity (Mus musculus [12]): Active; Toxicity (Rattus norvegicus [13]): No toxicity; Activity in animals (Rattus norvegicus [14]): 50%; Activity in animals (Rattus norvegicus [15]): 50%; Activity (Mus musculus [16]): Active; Activity in animals (Rattus norvegicus [17]): 25%; Activity (Mus musculus [18]): Active; Activity in animals (Rattus norvegicus [19]): 50%
Nc1ccc(N2C(=O)c3ccccc3C2=O)cc1 | inactive | – | – | – | inactive | – | – | Active | Activity in animals (Rattus norvegicus [20]): No activity; Activity in animals (Rattus norvegicus [21]): 75%; Activity (Mus musculus [22]): inactive; Activity (Mus musculus [23]): inactive; Activity (Mus musculus [24]): Active; Toxicity (Rattus norvegicus [25]): Not toxic; Activity in animals (Rattus norvegicus [26]): 25%; Activity in animals (Rattus norvegicus [27]): 25%; Activity in animals (Rattus norvegicus [28]): 50%
Cc1ccc([N+](=O)[O-])cc1N1C(=O)c2ccccc2C1=O | – | – | – | – | – | – | – | Active | Activity (Mus musculus [7]): Active; Activity (Mus musculus [29]): Active; Activity (Mus musculus [30]): Active; Activity (Mus musculus [10]): Active; Activity (Mus musculus [11]): Active
O=C1c2ccccc2C(=O)N1c1ccc([N+](=O)[O-])cc1Cl | inactive | inactive | inactive | – | – | inactive | inactive | – | Activity (Mus musculus [31]): inactive
Cc1cccc(C)c1N1C(=O)c2ccccc2C1=O | inactive | – | inactive | inactive | inactive | – | – | – | Toxicity (Rattus norvegicus [13]): No toxicity; Activity (Mus musculus [32]): inactive; Activity in animals (Rattus norvegicus [14]): 50%; Activity in animals (Rattus norvegicus [15]): 25%; Activity (Mus musculus [16]): Active; Activity in animals (Rattus norvegicus [27]): 50%; Activity in animals (Rattus norvegicus [17]): 50%
COC(=O)c1ccccc1N1C(=O)c2ccccc2C1=O | – | inactive | – | inactive | inactive | – | – | – | Activity (Mus musculus [33]): inactive; Activity (Mus musculus [34]): Active
COc1ccc(N2C(=O)c3ccccc3C2=O)c(OC)c1 | inactive | inactive | inactive | inactive | – | inactive | – | – | Activity (Mus musculus [35]): inactive
Cc1c(C(=O)O)cccc1N1C(=O)c2ccccc2C1=O | inactive | – | inactive | – | inactive | inactive | inactive | – | Activity (Mus musculus [22]): inactive
